In ChEMBL document CHEMBL4513216, “Probing the Open Global Health Chemical Diversity Library for Multistage-Active Starting Points for Next-Generation Antimalarials” (ACS Infect Dis, 2020):

assay: Toxicity liver stage against HepG2, at 10uM; type: cell-based; set-up: test concentration 10 uM, cell line HepG2-A16-CD81EGFP; settings: human, HepG2-A16-CD81EGFP cells; read-out: INHIBITION
Method in brief: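 Uninfected HepG2-A16-CD81EGFP cells, 3 × 10^3 per well, 1536-well, plated on prespotted compound at 10 μM final, parasite-free screening media added to match infected plates; puromycin 10 μM positive, DMSO 0.5% negative; run in parallel with 48 h PbLuc assay at 37 °C, 5% CO2; viability by CellTiter-Glo luminescence, normalized to controls.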

First: Cc1ccc2c(c1)c(C)cc(=O)n2CCC(=O)O
Second: COCc1cc(CN(C)C(=O)CCC(=O)Nc2cc(C)ccc2F)n[nH]1
The cytotoxicity at 10 µM of the first is higher: -5.6% for the first, -14.5% for the second.

Going from Cn1cnnc1SC1CCc2ccccc2NC1=O (centres undefined) to Cn1ccnc1SCC(=O)NCc1ccc2c(c1)CCC(=O)N2, the cytotoxicity at 10 µM rises from -0.373% to 7.66%.

Going from COCCCN1C(=O)c2ccc(C(=O)NCCc3c[nH]cn3)cc2C1=O to Cc1cnc(CNC(=O)CCCn2cnc3ccccc3c2=O)cn1, the cytotoxicity at 10 µM falls from -3.76% to -7.2%.

First: COc1ccc(OC)c(C(O)CN2CCN(c3cccc(C)c3)CC2)c1 (centres undefined)
Second: CN[C@@H](C)C(=O)N(Cc1cccc(C)c1)Cc1ccccc1OC
The cytotoxicity at 10 µM of the first is higher: 6.69% for the first, -39.5% for the second.

Compared with CCCS(=O)(=O)N1CCN(c2cc(-n3cccc3)nc(C)n2)CC1, CCc1ncnc2c1CCN(S(=O)(=O)CC)CC2 is lower in cytotoxicity at 10 µM: 6.62% for the first, -105% for the second.

Compared with CC(=O)N1CCC(CSCc2ccco2)CC1, CN(CCc1ccccc1)C(=O)c1cc(CN2CCC(O)CC2)on1 is lower in cytotoxicity at 10 µM: 9.77% for the first, -2.92% for the second.

Going from Cn1cnc(S(=O)(=O)N2CCCn3cnc(CN4CCCC4)c3C2)c1 to COc1ccc(CN2CCCC(N3CCCC3)C2)cc1Cn1cncn1 (centres undefined), the cytotoxicity at 10 µM rises from 1.27% to 7.33%.

Going from O=C(O)C1CCCN(C(=O)CCn2ccc3c(Br)cccc32)C1 (centres undefined) to Cc1cnn(CC2CCCN2C(=O)c2ccc(C(N)=O)cn2)c1 (centres undefined), the cytotoxicity at 10 µM falls from 10.9% to -4.64%.

First: Cc1c(C(=O)N2CCN(c3ncccn3)CC2)n(C)c2ccc(Cl)cc12
Second: CC(C(=O)N1CCN(c2ccccc2Cl)CC1)n1cncn1 (centres undefined)
The cytotoxicity at 10 µM of the first is lower: 3.99% for the first, 5.17% for the second.

Going from CCn1ncc(CN2CCN(C(=O)Cn3cc(Br)c(C)n3)CC2)c1C to CCn1cc(CN2CCCN(C3Cc4ccccc4C3)CC2)c(C)n1, the cytotoxicity at 10 µM falls from 0.301% to -10.9%.

Compared with Cc1nn(C)c2c(N3CCCC3)nc(C3CC3)nc12, CCC(=O)N1CCC(c2nc(C)c3c(n2)N(C)CCC3)CC1 is higher in cytotoxicity at 10 µM: 0.12% for the first, 4.26% for the second.

First: NC(=O)c1cccc(-c2cnc(C3CCCNC3)cn2)c1 (centres undefined)
Second: c1ccc(CCNc2cccc(C3CCCNC3)n2)cc1 (centres undefined)
The cytotoxicity at 10 µM of the first is higher: -0.055% for the first, -3.18% for the second.

Going from O=C1NC2(CCc3ccccc31)CCN(Cc1cccnc1)C2 (centres undefined) to CN1CCC(C)(CNC(=O)c2ccc(SCc3cccnc3)cc2)CC1, the cytotoxicity at 10 µM rises from 0.9% to 12.4%.

Going from CNC(=O)c1cn[nH]c1C1CCCN1c1nc(C)cc(C)n1 (centres undefined) to Cc1cc(C(=O)NCc2cccnc2N2CCCC(O)C2)[nH]n1 (centres undefined), the cytotoxicity at 10 µM rises from 2.81% to 4.52%.

First: COCCc1ncc(CNC2(c3ccc(Cl)cc3Cl)CC2)cn1
Second: Cc1csc(C2(NCC(O)COc3ccc(F)cc3)CCC2)n1 (centres undefined)
The cytotoxicity at 10 µM of the first is lower: -15.8% for the first, 14.9% for the second.

Going from CN(C)C(=O)CN1CCCC1c1nc(N)ncc1-c1ccc(F)cc1 (centres undefined) to C[C@@H]1CN(C(=O)CCCn2nnc(-c3ccc(F)cc3)n2)C[C@]1(C)O, the cytotoxicity at 10 µM rises from -8.94% to 14.2%.

First: O=C(c1cccs1)N1CCc2c(nc(N3CCCC3)[nH]c2=O)C1
Second: O=C(N[C@H]1COC[C@@H]1N1CCCC1)c1csc(-c2cccs2)n1
The cytotoxicity at 10 µM of the first is lower: -16.3% for the first, 9.71% for the second.

First: O=S(=O)(Cc1ccccc1)CC(O)Cn1cccn1 (centres undefined)
Second: CCC(CC)NC(=O)Cn1cc(C(N)=O)c(-c2ccccc2)n1
The cytotoxicity at 10 µM of the first is higher: 3.4% for the first, -6.87% for the second.

Compared with CC(C)Oc1cccc(CNC(=O)NC2(CO)CCCC2)c1, CC(C)NC(=O)N1CCc2nc(C(=O)NCc3ccccc3)sc2CC1 is higher in cytotoxicity at 10 µM: -57.1% for the first, 4.17% for the second.

First: CC(C)c1cc(C(=O)N(c2ccc(F)cn2)C2CCOCC2)nn1C
Second: COCc1nnc(-c2cccc(C(=O)N(C(C)C)C3CCC3)c2)o1
The cytotoxicity at 10 µM of the first is lower: -4.65% for the first, 1.51% for the second.

Going from COc1ccc(S(=O)(=O)Nc2cccnc2-n2cncn2)c(C)c1 to CCN(C)c1ncnc2c1CCN(Cc1ccc(OC)cc1)CC2, the cytotoxicity at 10 µM rises from 3.64% to 9.88%.

Compared with O=C1NCCCCC1NC(=O)N1CCCc2ccccc21 (centres undefined), Cc1cc(NC(=O)NCC(C)N2CCc3ccccc32)no1 (centres undefined) is lower in cytotoxicity at 10 µM: -3.49% for the first, -6.34% for the second.

Going from CCN1N=C(C(=O)N2CCCC(c3noc(C)n3)C2)CCC1=O (centres undefined) to CCc1nc(C2CCCN2CC(=O)Nc2nncs2)no1 (centres undefined), the cytotoxicity at 10 µM rises from -12.9% to -9.47%.

First: Cc1oc(-c2ccco2)nc1CC(=O)NCC(C)(C)N(C)C
Second: CN(Cc1cc[nH]n1)C(=O)c1cccc(CCC(C)(C)O)c1
The cytotoxicity at 10 µM of the first is lower: -13.9% for the first, -0.0174% for the second.

Compared with CCN1CCN(c2ccc(F)cc2C(C)NCc2cscn2)CC1 (centres undefined), CC(=O)N1CCN(C(=O)CNc2ccc3ncsc3c2)CC1 is higher in cytotoxicity at 10 µM: -10.3% for the first, -2.01% for the second.

Going from Cc1noc(C)c1CNCc1c(C(C)C)nn(C)c1N1CCOCC1 to CN(C)c1cccc(CNCc2ccc(N3CCOCC3)cc2)c1, the cytotoxicity at 10 µM rises from 4.8% to 11.3%.

Going from Cc1nnc(NCCc2nc3ccc(F)cc3n2C)c(C#N)c1C to CCCNc1ncc(-c2cc(C3CC3)nc(N)c2C#N)cn1, the cytotoxicity at 10 µM rises from -0.744% to 8.26%.

Going from O=C(CCC1CCCCC1)NS(=O)(=O)CC1CC1 to O=C(CCN1CCCC(CO)(CC2CC2)C1)NC1CCCCC1 (centres undefined), the cytotoxicity at 10 µM rises from -9.69% to 1.91%.

First: COc1ccc(NC(=O)C2CC2)cc1OCc1cccnc1
Second: Cc1noc2ncc(C(=O)N3CCCC3c3ccncc3)cc12 (centres undefined)
The cytotoxicity at 10 µM of the first is lower: -50.5% for the first, -5.66% for the second.

First: CCNC(=O)CCC(=O)Nc1ccc2nn(C(C)C)cc2c1
Second: COc1cccc(F)c1C(C)NC(=O)NCc1ccnc(C)n1 (centres undefined)
The cytotoxicity at 10 µM of the first is lower: -141% for the first, -10.9% for the second.

Compared with CN(c1ccc(C#N)cn1)C1CCCN(Cc2noc(C3CC3)n2)C1 (centres undefined), Cc1cc(CN2CC[C@H]3C[C@H](C)O[C@@H]3C2)no1 is higher in cytotoxicity at 10 µM: -17.2% for the first, -1.42% for the second.

Compared with CC(C)C1CCN(C(=O)NCC(=O)N(C)CC(F)(F)F)CC1, O=C(NCC(F)(F)F)C(c1cccnc1)N1CCCC1 (centres undefined) is lower in cytotoxicity at 10 µM: 20.7% for the first, 2.26% for the second.

Going from COc1ccccc1CCN(C)Cc1nc(N)nc(N(C)C)n1 to Cc1nc2c(c(N(C)Cc3ccccc3-n3cccn3)n1)CCNCC2, the cytotoxicity at 10 µM falls from 6.96% to -11.2%.

Compared with C[S+]([O-])c1nncn1CC(=O)c1ccc(Cl)c(Cl)c1 (centres undefined), CC(C)Cn1c(=O)n(CCn2cc(Cl)cn2)c2cc(C(=O)O)cnc21 is higher in cytotoxicity at 10 µM: -4.34% for the first, 3.72% for the second.

Compared with O=C(Nc1nc2c(s1)CCC2)c1cccnc1N1CCOCC1, C[C@@H]1CN(c2nc3c(cc2C(N)=O)CCC3)C[C@@]1(O)C1CCC1 is lower in cytotoxicity at 10 µM: 8.5% for the first, -3.98% for the second.

Compared with Cn1cccc1C(=O)NCc1cn2c(n1)CN(S(=O)(=O)C1CC1)CC2, O=S(=O)(C1CC1)N1CCO[C@@H]2CC(COCc3cccnc3)C[C@H]21 (some centres undefined) is higher in cytotoxicity at 10 µM: -114% for the first, 7.01% for the second.

First: O=C(c1ccoc1)N1CC[C@@H]2O[C@H](COCc3ccccn3)CC[C@@H]21
Second: CN(C)C(=O)[C@H]1C[C@@H]2CCN(Cc3ccoc3)C[C@@H]2O1
The cytotoxicity at 10 µM of the first is higher: 5.48% for the first, -99.7% for the second.

First: Cc1nccn1CCCN1CCC2(CCC(=O)N(CC3CC3)C2)CC1
Second: Cn1cc(CN2CCC3(CC2)CCN(C(=O)c2cscn2)CC3)cn1
The cytotoxicity at 10 µM of the first is higher: 3.12% for the first, -0.937% for the second.

Going from CCc1nc(CC2CN(c3ncnc4sc(C)c(C)c34)CCO2)no1 (centres undefined) to Cc1cc(C)n(C2CN(c3nc(N)nc4c3CCCC4)C2)n1, the cytotoxicity at 10 µM falls from 11.9% to -44.4%.

First: COC(=O)CNC(=O)C1(N(C)Cc2ccccc2)Cc2ccccc2C1
Second: O=C(Cn1cnc(NC(=O)CC2CCCC2)n1)NCc1ccccc1
The cytotoxicity at 10 µM of the first is higher: 3.82% for the first, -4.1% for the second.

Going from CC1=C(CCN2C[C@H](O)[C@@H](N3CCOCC3)C2)C(C)(C)CCC1 to O=C(c1ccoc1)N1CCOCC2(CCN(C3CCOCC3)C2)C1 (centres undefined), the cytotoxicity at 10 µM falls from -0.128% to -6.11%.

Going from CC(C)C1CN(c2cnccn2)CCC(=O)N1Cc1ccc(F)cc1 (centres undefined) to CNS(=O)(=O)c1ccc(CN2CCCN(CC(C)C)CC2)cc1, the cytotoxicity at 10 µM rises from 3.67% to 4.03%.

Going from CC(C)=CCN1CCN(C(=O)CSc2ccccn2)[C@H]2CS(=O)(=O)C[C@H]21 to CCC(=O)N1CCC[C@]2(C(=O)N(C)C)CN(c3ccccn3)C[C@@H]2C1, the cytotoxicity at 10 µM rises from 4.97% to 11.5%.

Compared with CC(C)c1cc(NCC2(Cn3cccn3)CC2)nc(N)n1, Cn1ccnc1-c1ccc(NCCC2COc3ccccc3O2)nn1 (centres undefined) is higher in cytotoxicity at 10 µM: 3.19% for the first, 9.56% for the second.

First: Cc1c[nH]c(C(=O)N2CCC(c3nnc(CN(C)CCO)n3C)CC2)c1
Second: Nc1cc(O)nc(CCNC(=O)CC[C@@H]2CCCN3CCCC[C@H]23)n1
The cytotoxicity at 10 µM of the first is lower: -3.52% for the first, -1.89% for the second.

First: CCCn1ccnc1-c1nccn1CCN(C)C
Second: CCCN1CC[C@@H]2[C@@H](CO[C@H]2CNC(=O)c2nccn2C)C1
The cytotoxicity at 10 µM of the first is higher: -1.04% for the first, -111% for the second.

Compared with CCc1oc(C(=O)NCCc2nc(C(=O)O)cs2)cc1CN1CCCC1, CCc1ccc(CN2CCC3(CC2)CN(c2cnn(C)c2)C(=O)CO3)o1 is lower in cytotoxicity at 10 µM: 19.3% for the first, 0.777% for the second.

Going from COCCCC1CCCCN1Cc1cnn(C)c1C1CC1 (centres undefined) to CC(C)c1cc(C(=O)NCC2CCCN(C(C)C)C2)n(C)n1 (centres undefined), the cytotoxicity at 10 µM rises from -2.52% to -1.75%.

Compared with COC(=O)c1cc(OCC2CCC2)cc(C(=O)N[C@@H](C)CO)c1, COc1cccc(S(=O)(=O)NC(=O)COC2CCCC2)c1 is lower in cytotoxicity at 10 µM: -2.18% for the first, -7.1% for the second.

Compared with Cc1ccc(-c2ccnc(NC(C)c3n[nH]c(C)n3)n2)c(C)n1 (centres undefined), Cc1ccc(=O)n(CC2(O)CCN(Cc3ccsc3)CC2)n1 is lower in cytotoxicity at 10 µM: 2.83% for the first, 0.642% for the second.

First: CC(C)(C)OC(=O)NC1CCCN(Cc2cccc(O)c2)C1 (centres undefined)
Second: O=c1cc(CN2C[C@@H]3CC[C@H]2CN(Cc2ccccc2)C3)[nH]c(=O)[nH]1
The cytotoxicity at 10 µM of the first is lower: -45.3% for the first, 8.89% for the second.

Going from O=C(CN1CCOC(Cn2cncn2)C1)NCc1cccs1 (centres undefined) to Cc1n[nH]c(C2CN(C(=O)Cn3ccccc3=O)CCO2)n1 (centres undefined), the cytotoxicity at 10 µM rises from -10.2% to 5.75%.

Compared with Cn1ccnc1CN1CCN(Cc2ccccc2C#N)CC1, c1ccc(-c2cnc(CNCC3CCCN3c3cccnn3)o2)cc1 (centres undefined) is higher in cytotoxicity at 10 µM: -3.83% for the first, 1.56% for the second.

First: CN(C)S(=O)(=O)N1CC[C@]2(C[C@H](Oc3ncccc3F)CO2)C1
Second: NC1(c2nc(C(F)(F)F)cc(=O)[nH]2)CCCCC1
The cytotoxicity at 10 µM of the first is lower: 2.47% for the first, 11% for the second.

With Nc1cnn(CC(=O)N2CCCCC2)c1 the cytotoxicity at 10 µM was -3.15%.
